Reference: PubChem BioAssay AID493226 (Broad Institute, 2011)
“And” between values parts separate entries of the source, which are not always exact repeats. Identical values can stand only once. Results filed as inconclusive are left out. The source made the active and inactive calls.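 Rule for the calls: active = every repeat test active, with falling cell-viability signal and fitted midpoint potency at most ten times the top dose; inconclusive = tests disagree, flat partial drop, or a poor curve fit; inactive = every test flat, too weak, or rising.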

What was measured:
[1] = breast cancer stem cell viability inhibitors – luminescence, dry powder, set 2, dose response (AID 493226); settings: HMLE_shECad viability, CellTiter-Glo luminescence, 72 h; at 30 µM (top of the series)
Procedure, shortened: (§1)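 Material: HMLE cells with stable E-cadherin knockdown (HMLE_shECad), EMT-induced CSC model; Amount: 2000 cells/well; Medium: serum-free CSC screening medium; Dosing: 100 nL compound per well by pin transfer; Schedule: ≥4 h attachment, ~72 h compound exposure, 37 °C; Technique: CellTiter-Glo luminescence.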

[2] = system: HMLE_shECad viability, CellTiter-Glo luminescence, 72 h; assay: as above
Procedure, shortened: as §1

CC(C)c1ccc(/C=C/C(=O)O)cc1
activity change, negative = inhibition [1]: 4.33% (inactive)

CN(C)c1ccc(/C=C/C(=O)NC2=NCCS2)cc1
AC50 [2]: 27.3 µM

Cc1c(C(=O)NC2=NCCS2)oc2ccccc12
activity change, negative = inhibition [1]: -22.6% (inactive)

O=C(COc1c(Cl)cc(Cl)cc1Cl)N/N=C/c1ccc[nH]1
AC50 [2]: 1.16 µM

CCN(CC)C(=O)/C=C/c1ccc(C(C)C)cc1
activity change, negative = inhibition [1]: -2.71% (inactive)

O=C(CCc1ccccc1)NC1=NCCS1
activity change, negative = inhibition [1]: -2.41% (inactive)

O=C(COc1ccc(Cl)cc1)N/N=C/c1ccc[nH]1
AC50 [2]: 22.5 µM

O=C(COc1cc(Cl)ccc1Cl)N/N=C/c1ccc[nH]1
AC50 [2]: 3.39 µM

Cc1ccc(/C=N/NC(=O)COc2ccc(Cl)cc2Cl)[nH]1
AC50 [2]: 14.3 µM

O=C(O)c1ccc(COc2ccccc2)o1
activity change, negative = inhibition [1]: -1.91% (inactive)

Cc1ccccc1NCC(=O)N/N=C/c1ccc[nH]1
activity change, negative = inhibition [1]: -14.1% (inactive)

Cc1cc(Cl)ccc1OCC(=O)N/N=C/c1ccc[nH]1
AC50 [2]: 2.89 µM

O=C(N/N=C/c1ccc[nH]1)c1cc2ccccc2o1
AC50 [2]: 6.33 µM

O=C(NC1=NCCS1)c1cc2ccccc2[nH]1
activity change, negative = inhibition [1]: -16.7% (inactive)

CC(C)c1ccc(/C=C/C(=O)Nc2ccccc2)cc1
AC50 [2]: 3.44 µM

O=C(COc1ccc(Cl)cc1Cl)N/N=C/c1cccs1
activity change, negative = inhibition [1]: -4.9% (inactive)

C/C(=N\NC(=O)COc1ccc(Cl)cc1Cl)c1ccc[nH]1
activity change, negative = inhibition [1]: -10.8% (inactive)

COc1ccc(OC)c(/C=C/C(=O)NC2=NCCS2)c1
activity change, negative = inhibition [1]: 4.36% (inactive)

Cc1ccccc1/C=C/C(=O)NC1=NCCS1
activity change, negative = inhibition [1]: -11.7% (inactive)

CCNC(=O)/C=C/c1ccc(C(C)C)cc1
activity change, negative = inhibition [1]: 0.062% (inactive)

O=C(/C=C/c1cc(Cl)ccc1Cl)NC1=NCCS1
activity change, negative = inhibition [1]: -13.1% (inactive)

COc1ccc(/C=C/C(=O)NC2=NCCS2)c(OC)c1
AC50 [2]: 9.45 µM

Cc1cc(C)c(/C=N/NC(=O)COc2ccc(Cl)cc2Cl)[nH]1
AC50 [2]: 12.6 µM

O=C(NC1CCCC1)c1ccc(COc2ccccc2)o1
activity change, negative = inhibition [1]: -15.7% (inactive)

O=C(/C=C/c1ccc(Cl)c(Cl)c1)NC1=NCCS1
activity change, negative = inhibition [1]: 8.35% (inactive)

Cc1csc(NC(=O)/C=C/c2ccc(C(C)C)cc2)n1
AC50 [2]: 3.29 µM

COc1cc(/C=C/C(=O)NC2=NCCS2)cc(OC)c1OC
activity change, negative = inhibition [1]: 0.693% (inactive)

O=C(COc1ccccc1F)N/N=C/c1ccc[nH]1
activity change, negative = inhibition [1]: 3.8% (inactive)

O=C(N/N=C/c1ccc[nH]1)C1Cc2ccccc2O1 (stereo not given)
activity change, negative = inhibition [1]: 12.7% (inactive)

O=Cc1ccc[nH]1
activity change, negative = inhibition [1]: -5.79% (inactive)

NNC(=O)COc1ccc(Cl)cc1Cl
activity change, negative = inhibition [1]: -13% (inactive)

O=C(C#Cc1ccccc1)NC1=NCCS1
activity change, negative = inhibition [1]: 3.65% (inactive)

O=C(COc1ccc(Cl)cc1Cl)N/N=C/c1ccc[nH]1
AC50 [2]: 2.38 µM and 3.33 µM

Cc1csc(NC(=O)c2ccc(COc3ccccc3)o2)n1
AC50 [2]: 1.18 µM

CC(C)(C)c1ccc2c(c1)OC(C(=O)N/N=C/c1ccc[nH]1)CO2 (stereo not given)
AC50 [2]: 2.52 µM and 2.79 µM

O=C(COc1ccc(Cl)cc1Cl)N/N=C/c1ccco1
activity change, negative = inhibition [1]: -7.8% (inactive)

O=C(COc1ccc(F)cc1Cl)N/N=C/c1ccc[nH]1
AC50 [2]: 8.88 µM

CC(C)c1ccc(/C=C/C(=O)NC2=NCCS2)cc1
AC50 [2]: 0.839 µM

O=C(COc1ccc(Cl)cc1Cl)N/N=C/c1cnc[nH]1
activity change, negative = inhibition [1]: 3.31% (inactive)

CC(=O)Oc1ccc(/C=C/C(=O)NC2=NCCS2)cc1
activity change, negative = inhibition [1]: -16.2% (inactive)
